Source: PubChem BioAssay
AHR activator – activates the human aryl hydrocarbon receptor; P35869; AHR-responsive luciferase reporter cells, luminescence; activation, % at 5 µM; 320,000 tested, 2.5% active; in the data active = activation above about 47%;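 also: 0% = vehicle wells and 100% = reference agonist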
PERK inhibitor – blocks human PERK kinase. Q9NZJ5. inhibition, % at 5.6 µM. CHO PERK-DD fusion, SEAP luminescence translation reporter. 220,000 tested, 0.17% active;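 active = inhibition above the mean inhibition of all tested compounds plus 3 SD, set separately per screening campaign, cut at about 2.9% in these data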;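 also: PERK kinase domain activated by AP20187 dimerizer at 100 nM; 0% = DMSO with dimerizer and 100% = rapamycin at 8.4 µM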
Target sequence (Q9NZJ5 whole entry, looked up, the tested form may be a part): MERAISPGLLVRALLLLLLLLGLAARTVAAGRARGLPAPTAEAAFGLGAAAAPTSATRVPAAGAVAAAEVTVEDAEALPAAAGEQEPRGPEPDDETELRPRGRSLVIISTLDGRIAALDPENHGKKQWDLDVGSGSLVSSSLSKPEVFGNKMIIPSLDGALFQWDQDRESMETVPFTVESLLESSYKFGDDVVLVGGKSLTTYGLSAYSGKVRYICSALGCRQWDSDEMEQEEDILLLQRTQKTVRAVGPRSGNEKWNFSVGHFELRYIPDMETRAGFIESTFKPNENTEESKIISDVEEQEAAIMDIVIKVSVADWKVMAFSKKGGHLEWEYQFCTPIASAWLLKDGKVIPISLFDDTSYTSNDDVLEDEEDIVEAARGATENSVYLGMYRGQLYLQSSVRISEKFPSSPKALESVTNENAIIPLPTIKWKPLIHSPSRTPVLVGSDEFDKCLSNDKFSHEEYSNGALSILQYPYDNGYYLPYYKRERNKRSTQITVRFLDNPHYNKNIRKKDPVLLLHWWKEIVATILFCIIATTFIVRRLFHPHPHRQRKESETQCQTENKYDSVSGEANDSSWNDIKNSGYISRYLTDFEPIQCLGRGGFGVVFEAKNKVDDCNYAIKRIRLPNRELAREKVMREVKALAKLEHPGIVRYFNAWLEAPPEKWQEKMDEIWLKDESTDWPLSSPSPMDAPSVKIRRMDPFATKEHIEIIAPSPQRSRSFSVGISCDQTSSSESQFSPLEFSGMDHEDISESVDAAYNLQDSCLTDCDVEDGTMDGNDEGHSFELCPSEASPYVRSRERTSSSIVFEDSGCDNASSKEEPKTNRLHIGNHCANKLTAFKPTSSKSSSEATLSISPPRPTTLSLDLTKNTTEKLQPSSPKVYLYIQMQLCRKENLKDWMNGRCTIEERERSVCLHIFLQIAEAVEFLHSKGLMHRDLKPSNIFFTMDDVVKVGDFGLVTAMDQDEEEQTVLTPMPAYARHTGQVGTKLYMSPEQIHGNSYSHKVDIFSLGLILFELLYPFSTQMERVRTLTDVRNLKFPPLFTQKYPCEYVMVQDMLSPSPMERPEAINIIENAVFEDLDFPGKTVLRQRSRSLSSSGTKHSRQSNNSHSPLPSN
APP 5'UTR act – activates APP 5'UTR luciferase reporter; activation, % at 2 µM; SH-SY5Y APP 5'UTR luciferase reporter, luminescence; zero percent = DMSO vehicle wells; 190,000 tested, 1% active; AID 1276;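 active = activation above a set limit, based on mean plus 3 SD of controls, cut at about 140% in these data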
NF-kB expr up – compounds increasing NF-kB expression in human neuronal cells | 190,000 tested, 1.6% active | fold change at 12.5 µM | AID 1239 | NF-kB reporter expression; active compounds read high; in the data active = fold change above about 3.3
STAT1 act – activators of IFN-gamma induced STAT1 signaling | NIH 3T3 STAT1-luciferase reporter, luminescence; 100% = IFN-gamma alone, no compound | 200,000 tested, 2.6% active | activation (% of control), % at 5.5 µM | AID 932;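 active = activation above the screen-wide mean activation plus 3 SD, cut at about 130% in these data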;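 also: raw ratio to IFN-gamma control signal so 100% means no change and 0% no light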
Mdm2 ligase inh – blocks human Mdm2 ubiquitin ligase activity; Q00987; cell-based MDM2 ubiquitination luciferase reporter, 2 h; 0 = plate control, 100 = twice control, blank-subtracted; signal enhancement, % at 5 µM; 210,000 tested, 0.11% active; AID 1230;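 active = signal enhancement of 30% or more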;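 also: luminescence tracks abundance of the self-degrading MDM2-luciferase fusion protein; higher signal means inhibition of MDM2 E3 ligase activity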
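test system = mammalian cells stably expressing self-ubiquitinating, self-degrading MDM2 E3–luciferase fusion | quantity = 2000 cells/well | incubation = cell settling 4 h, compound treatment 2 h, both 37 °C | signal = luminescence with SteadyLite reagent, 15 min at room temperature | evaluation = % enhancement relative to plate controls after blank subtraction | benchmarks = plate controls and plate blanks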
AHR act cf – human AHR activation, confirmation; AID 2845; activation, % at 9 µM; human cells, AHR-responsive luciferase reporter, luminescence; 2,300 tested, 87% active; shares compounds with AHR activator; in the data active = activation above about 49%;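 also: HepG2 hepatoma cells carrying a DRE-driven firefly luciferase reporter; 0% = vehicle wells and 100% = reference agonist wells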
PXR act counter – activates human PXR in AHR activator counter-screen; shares compounds with AHR activator; cell-based PXR reporter, luciferase luminescence; activation, % at 11.6 µM; 2,300 tested, 88% active; in the data active = activation above about 11%;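 also: human hepatoma DPX-2 cells expressing full-length human PXR; 0% = DMSO and 100% = reference agonist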
* = called active by the depositor. This is a sample that favours compounds with a hit; in the whole collection about 4.5% have one here.

What do the screens show for `CCOc1ccc(NC(=S)N(CCc2c(C)[nH]c3ccc(C)cc23)Cc2ccco2)cc1`?
AHR activator: 86.1*; PERK inhibitor: -0.2; APP 5'UTR act: -15.5; NF-kB expr up: 0.99; STAT1 act: 106.2; AHR act cf: 66.6*; PXR act counter: 90.8*

How did Cc1cccc(NC(=O)c2cnc3sccn3c2=O)n1 do in these assays?
AHR activator: 167.5*; PERK inhibitor: -0.2; APP 5'UTR act: -15.1; STAT1 act: 122.4; AHR act cf: 134.8*; PXR act counter: 13.6*

How did Cc1ccc(/C=N/NC(=O)c2cccs2)s1 do in these assays?
AHR activator: 130.0*; PERK inhibitor: -0.5; APP 5'UTR act: 42.5; NF-kB expr up: 2.63; STAT1 act: 125.7; Mdm2 ligase inh: -3.8; AHR act cf: 45.0; PXR act counter: 27.5*

How did CCN(CC)/C(=N\S(=O)(=O)c1ccc(F)cc1)c1ccccc1 do in these assays?
AHR activator: 1.5

Results for Cn1cnnc1Sc1cc(N2CCN(S(=O)(=O)c3ccc4ccccc4c3)CC2)ccc1[N+](=O)[O-] ?
AHR activator: 3.4; PERK inhibitor: -0.6; APP 5'UTR act: -11.8; NF-kB expr up: 1.09; STAT1 act: 104.5; Mdm2 ligase inh: -9.3

What do the screens show for `N#C/C(=C/c1ccc(Sc2nc3ccccc3[nH]2)o1)c1cccc(Br)c1`?
AHR activator: 82.6*; PERK inhibitor: -2.1; APP 5'UTR act: -24.8; NF-kB expr up: 0.85; STAT1 act: 92.5; Mdm2 ligase inh: -0.9; AHR act cf: 42.5; PXR act counter: 83.7*

How did FC(F)(F)c1cccc(N2CCN(c3ccc4nnc(-c5ccccc5)n4n3)CC2)c1 do in these assays?
AHR activator: -1.1; PERK inhibitor: 0.7; APP 5'UTR act: -3.5; NF-kB expr up: 0.95; STAT1 act: 100.5; Mdm2 ligase inh: 1.2

Results for COc1ccccc1-c1nc(-c2ccc(Br)o2)no1 ?
AHR activator: 91.1*; PERK inhibitor: 1.0; APP 5'UTR act: 218.1*; NF-kB expr up: 6.73*; STAT1 act: 157.0*; Mdm2 ligase inh: -29.2; AHR act cf: 131.2*; PXR act counter: 58.5*

Results for O=C(COC(=O)c1cccs1)Nc1ccccc1[N+](=O)[O-] ?
AHR activator: 9.1; PERK inhibitor: 1.2; APP 5'UTR act: 21.8; NF-kB expr up: 1.31; STAT1 act: 99.2; Mdm2 ligase inh: -0.2

Results for Cc1cccc(NS(=O)(=O)c2ccc(NC(=O)CN(c3cc([N+](=O)[O-])ccc3C)S(C)(=O)=O)cc2)c1 ?
AHR activator: 18.9; PERK inhibitor: 0.2; APP 5'UTR act: -10.7; NF-kB expr up: 1.06; STAT1 act: 110.1; Mdm2 ligase inh: -93.4

How did COc1ccc2sc(-c3ccc(N(C)C)cc3)c(C#CCCO)c2c1 do in these assays?
AHR activator: 108.8*; AHR act cf: 129.1*; PXR act counter: 19.1*

What do the screens show for `O=C(Nc1ccon1)c1cnc2sccn2c1=O`?
AHR activator: 138.8*; PERK inhibitor: 1.0; APP 5'UTR act: 11.7; NF-kB expr up: 1.38; STAT1 act: 108.9; Mdm2 ligase inh: -9.6; AHR act cf: 107.0*

What do the screens show for `CN(C)c1nc(-c2ccccc2)nnc1C(F)(F)F`?
AHR activator: 96.2*; PERK inhibitor: -0.3; APP 5'UTR act: 8.4; NF-kB expr up: 1.19; STAT1 act: 111.4; Mdm2 ligase inh: -11.3; AHR act cf: 114.2*; PXR act counter: 25.0*

How did COc1cc2c(cc1NC(=O)c1cccnc1)CCCC2 do in these assays?
AHR activator: -0.3; PERK inhibitor: -0.2; APP 5'UTR act: 8.1; NF-kB expr up: 1.09; STAT1 act: 96.7; Mdm2 ligase inh: -8.3

What do the screens show for `COc1cc(C#Cc2c(-c3cncn3C)n(C)c3ccc(-c4ccc5cc[nH]c5c4)cc23)cc(OC)c1`?
AHR activator: 105.7*; AHR act cf: 82.5*; PXR act counter: 23.1*

What do the screens show for `O=c1c2ccccc2nc(-c2ccoc2)n1CCc1ccccc1`?
AHR activator: 124.6*; PERK inhibitor: -1.3; APP 5'UTR act: -6.9; NF-kB expr up: 0.9; STAT1 act: 103.9; Mdm2 ligase inh: -5.1; AHR act cf: 102.1*; PXR act counter: 40.9*

How did COc1ccc(-c2csc(Nc3ncccn3)n2)cc1C do in these assays?
AHR activator: 5.3

Results for COc1ccc(C2=NOC(Cn3nc(C(=O)NCc4cccc(C(F)(F)F)c4)cc3-c3ccccc3)C2)cc1 (stereo unspecified) ?
AHR activator: 14.3

Results for Fc1cccc2sc(Nc3nnc(-c4ccco4)o3)nc12 ?
AHR activator: 150.8*; PERK inhibitor: -2.0; APP 5'UTR act: 45.7; NF-kB expr up: 2; STAT1 act: 132.3*; Mdm2 ligase inh: -14.0; AHR act cf: 121.0*; PXR act counter: 40.5*

What do the screens show for `c1ccc(-n2nc3c(ccc4cnnc43)[nH]2)cc1`?
AHR activator: 131.3*; PERK inhibitor: -0.6; APP 5'UTR act: 87.2; NF-kB expr up: 3.28; STAT1 act: 111.0; Mdm2 ligase inh: -17.8; AHR act cf: 148.8*; PXR act counter: 26.0*

What do the screens show for `CCC(C)N(C)C1CCN(C(=S)Nc2cccc(SC)c2)CC1` (stereo unspecified)?
AHR activator: 3.5; PERK inhibitor: 0.6; APP 5'UTR act: -0.1; NF-kB expr up: 1.07; STAT1 act: 101.8; Mdm2 ligase inh: -14.6

What do the screens show for `O=C1Cc2ccccc2C(=O)N1c1ccccc1`?
AHR activator: -2.5

How did Cc1[nH]n(-c2ccccc2)c(=O)c1N=Nc1cccc([N+](=O)[O-])c1 do in these assays?
AHR activator: 3.9

What do the screens show for `Fc1ccc(F)c(C2=NNC(=Nc3ccccc3F)SC2)c1`?
AHR activator: 79.2*; PERK inhibitor: -0.4; APP 5'UTR act: 130.9; NF-kB expr up: 5.12*; STAT1 act: 142.7*; Mdm2 ligase inh: -5.4; AHR act cf: 69.5*; PXR act counter: 56.1*

Results for COc1ccc(C(=O)NC(C)c2ccc(-n3ccnc3)cc2)c(OC)c1OC (stereo unspecified) ?
AHR activator: 18.3

Results for Cc1cccc(NC(=O)c2ccc3nc(N4CCOCC4)sc3c2)c1C ?
AHR activator: 10.2

How did CN(C)S(=O)(=O)c1cccc(C(=O)N=C2N=C3C=CC(Cl)=CN3Cc3ccccc32)c1 do in these assays?
AHR activator: 97.0*; PERK inhibitor: -0.2; Mdm2 ligase inh: -15.4; AHR act cf: 50.2*; PXR act counter: 32.2*

What do the screens show for `CCN1CCN(CC(=O)Nc2cc(C(F)(F)F)ccc2OCCOC)CC1`?
AHR activator: 2.8; PERK inhibitor: 1.6

How did OCCSc1nc(-c2ccccc2)nc2ccc(F)cc12 do in these assays?
AHR activator: 102.0*; PERK inhibitor: -0.5; APP 5'UTR act: 3.5; NF-kB expr up: 1.64; STAT1 act: 93.3; Mdm2 ligase inh: -9.2; AHR act cf: 95.5*; PXR act counter: 24.1*
